High-throughput results (PubChem BioAssay)
Sampled rows, rich in hits. Any-hit rate of the full collection: about 2.9%.
RanGTP-Impb inh: disruptors of Ran-importin-beta complex formation – biochemical, FRET, CFP-Ran, YFP-importin-beta, homogeneous, primary screen; inhibition, % (no concentration beside the values); 300,000 compounds, 1.1% hits; cell-free CFP-Ran/YFP-importin-beta FRET ratio;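 active = more than half of the replicate wells show a fall in the fluorescence ratio signal beyond about 16%, limit read from the data, passing the limit was not always enough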
PfM18AAP inh-1: blocks P. falciparum M18 aspartyl aminopeptidase; recombinant PfM18AAP, H-Glu-NHMec fluorogenic cleavage; inhibition, % at 7.35 µM; 290,000 compounds, 1.2% hits; AID 1822;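 active = inhibition above the campaign mean inhibition over all tested compounds plus 3 SD, cut at about 28% in these data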
Hck-Nef inh: human Hck-Nef kinase inhibition | P08631 | Recombinant Hck-YEEI plus Nef, Z-Lyte FRET kinase assay | inhibition, % at 20 µM | 220,000 compounds, 0.68% hits | AID 463187;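 active = Hck-Nef kinase inhibition above about 50%, limit read from the data; inactive = inhibition below that limit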
RBBP9 inh: human RBBP9 hydrolase inhibition; O75884; recombinant RBBP9, FP-Rh probe fluorescence polarization; inhibition, % at 7.94 µM; 220,000 compounds, 0.2% hits; AID 1515;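 active = inhibition above the campaign mean of all tested compounds plus 3 SD, cut at about 14% in these data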
Target sequence (O75884 whole entry, looked up): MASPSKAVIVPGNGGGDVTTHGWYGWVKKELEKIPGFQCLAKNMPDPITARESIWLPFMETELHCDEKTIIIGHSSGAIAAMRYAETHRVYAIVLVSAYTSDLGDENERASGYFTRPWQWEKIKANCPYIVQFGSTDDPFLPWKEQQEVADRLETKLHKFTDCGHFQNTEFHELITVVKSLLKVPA
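Material: RBBP9 protein. Amount: RBBP9 at 2.5 µM in dispensed solution, before mixing. Schedule: 30 min then 45 min, 25 °C. Medium: Tris buffer pH 8.0, NaCl, Pluronic. Measured by: fluorescence polarization. Measure: percent inhibition from mP, scaled between DMSO and no-protein wells. Replication: one well per compound.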
Runt-CBFb FRET: inhibitors of human RUNX1 Runt domain binding to CBFb. Cerulean-Runt/Venus-CBFb FRET ratio 530/480, 1 h. inhibition, % at 20 µM. 220,000 compounds, 0.46% hits;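 active = inhibition over about 50% at 20 µM in the single-dose screen, limit read from the data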
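Assay system: Cerulean-Runt domain fusion protein, energy donor; Signal: fluorescence energy transfer, 422 nm excitation, 530/480 nm emission; Timing: 1 h compound exposure, room temperature; Control set: unlabeled CBFb; Medium: Tris buffer pH 7.5 with salts and BSA; Compound: single test concentration of 20 µM, 1% DMSO final; Probe or stimulus: Venus-CBFb 100 nM.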
Runt-SMMHC FRET: inhibitors of human RUNX1 Runt domain binding to CBFb-SMMHC; 220,000 compounds, 0.74% hits; inhibition, % at 20 µM; Q01196+Q13951; AID 1434; Cerulean-Runt/Venus-CBFb-SMMHC FRET ratio 530/480, 1 h;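 active = mean inhibition across duplicate retests at 20 µM reaching about 50%, limit read from the data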;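 note: inhibitors lower the FRET ratio by blocking Runt binding to CBFb-SMMHC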
RUNX1 CBFb TR: disrupts human RUNX1 Runt domain binding to CBFb | shares compounds with Runt-CBFb FRET | inhibition, % at 20 µM | 480 compounds, 20% hits | AID 1502 | TR-FRET RUNX1 Runt domain-CBFb binding; in the data active = inhibition above about 40%
RBBP9 inh conf: confirmation of human RBBP9 inhibitors | shares compounds with RBBP9 inh | recombinant RBBP9, FP-Rh probe fluorescence polarization | inhibition, % at 7.94 µM | 410 compounds, 36% hits;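 active = inhibition above the hit cutoff derived for the primary screen, cut at about 15% in these data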
PfM18AAP inh-2: PfM18AAP inhibition, confirmation; 2,400 compounds, 28% hits; inhibition, % at 7.35 µM; shares compounds with PfM18AAP inh-1; recombinant PfM18AAP, H-Glu-NHMec fluorogenic cleavage;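 active = mean inhibition over replicate wells above the hit cutoff set for the earlier primary screen, cut at about 29% in these data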
CTSL1 counter: Cathepsin L (human) inhibition, confirmation. shares compounds with PfM18AAP inh-1. purified cathepsin L1, Z-Leu-Arg-MCA fluorescence. inhibition, % at 5.96 µM. 2,400 tested, under 10 active;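 active = average inhibition across replicates above the hit cutoff set in the earlier primary screen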
Target sequence (P07711 whole entry, looked up): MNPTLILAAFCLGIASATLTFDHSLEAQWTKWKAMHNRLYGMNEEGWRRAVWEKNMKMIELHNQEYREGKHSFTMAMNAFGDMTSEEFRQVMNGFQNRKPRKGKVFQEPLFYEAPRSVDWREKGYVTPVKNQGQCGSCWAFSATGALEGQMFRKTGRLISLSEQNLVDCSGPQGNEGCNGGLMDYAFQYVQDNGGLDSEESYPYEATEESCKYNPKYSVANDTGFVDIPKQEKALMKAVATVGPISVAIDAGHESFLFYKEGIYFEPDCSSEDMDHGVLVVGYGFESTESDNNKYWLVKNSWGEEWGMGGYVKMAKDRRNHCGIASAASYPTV
Hck-Nef confirm: Hck-Nef kinase inhibition, confirmation | shares compounds with Hck-Nef inh | Recombinant Hck-YEEI:Nef, Z-Lyte FRET kinase assay | calls only at 10 µM | 1,300 compounds, 28% hits | AID 463188;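 active = average inhibition of at least 50%, with Z-scores no higher than 3 in both the phospho-tyrosine peptide and fluorescence counterscreens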
Large screens that a line does not name were inactive (follow-up assays come after a bar, where shown).

COC(=O)C1=CNC=C(C(=O)OC)C1c1cccc2ccccc12	none (no result: Hck-Nef inh, RBBP9 inh, Runt-CBFb FRET, Runt-SMMHC FRET)
COc1ccc(/C=N/NC(=O)c2cc(O)c(O)c(O)c2)cc1Cn1cc([N+](=O)[O-])cn1	PfM18AAP inh-1 48, Hck-Nef inh 50, Runt-CBFb FRET 54 | RUNX1 CBFb TR inactive | PfM18AAP inh-2 inactive | CTSL1 counter inactive | Hck-Nef confirm inactive
CCN(CC(=O)NC(C)(C)C)Cc1cc(=O)n2c(-c3ccccc3)csc2n1	none (no result: Hck-Nef inh, RBBP9 inh, Runt-CBFb FRET, Runt-SMMHC FRET)
CCn1c(C)cc(/C=C2\SC(=O)N(CC(=O)Nc3ccc(C)c(C)c3)C2=O)c1C	none
NS(=O)(=O)c1ccc(N/N=C/c2ccc(O)c(O)c2O)c([N+](=O)[O-])c1	PfM18AAP inh-1 50, Hck-Nef inh 51, RBBP9 inh 64, Runt-SMMHC FRET 65 (no result: RanGTP-Impb inh) | RBBP9 inh conf 84
COc1ccc(OC)c(NC(=O)C2CCN(S(=O)(=O)c3c(C)noc3C)CC2)c1	RBBP9 inh 16 | RBBP9 inh conf inactive
CC(=O)N=c1c(C#N)cc2c(=O)n3ccccc3nc2n1CCCOC(C)C	RanGTP-Impb inh 102, Hck-Nef inh 56, Runt-CBFb FRET 76, Runt-SMMHC FRET 82 | RUNX1 CBFb TR inactive
Cc1c(NC(=S)Nc2cccc(Cl)c2)c(=O)n(-c2ccccc2)n1C	none
CCOC(=O)N1CCC(NC(=O)c2oc3c(F)cccc3c2C)CC1	none (no result: Hck-Nef inh, RBBP9 inh, Runt-CBFb FRET, Runt-SMMHC FRET)
O=C(CNc1cccc(C(F)(F)F)c1)N/N=C/c1ccccc1C(=O)O	none
COc1ccc(OC(C)C(=O)N2CCCc3ccccc32)cc1 (stereo unspecified)	RBBP9 inh 17 | RBBP9 inh conf inactive
CN(C)c1ccc(CNCc2cccnc2)cc1	none (no result: PfM18AAP inh-1, Hck-Nef inh, RBBP9 inh, Runt-CBFb FRET, Runt-SMMHC FRET)
COC(=O)c1ccc(C(=O)OC)c(NC(=O)Oc2ccccc2)c1	Hck-Nef inh 58, Runt-CBFb FRET 66, Runt-SMMHC FRET 132 | RUNX1 CBFb TR inactive
Clc1ccc(-c2nn3c(-c4ccccc4)nnc3s2)cc1	RBBP9 inh 17 | RBBP9 inh conf inactive
O=C(O)CN1C(=O)/C(=C/c2ccc(SCc3ccccc3)o2)SC1=S	Hck-Nef inh 73, Runt-CBFb FRET 70 (no result: RanGTP-Impb inh) | RUNX1 CBFb TR inactive | Hck-Nef confirm inactive
CC1CN(S(=O)(=O)c2ccc(C(=O)Nc3sc4c(c3C(N)=O)CCN(C)C4)cc2)CC(C)O1 (stereo unspecified)	none (no result: RanGTP-Impb inh)
O=C(c1ccc(S(=O)(=O)N2CCCCCC2)cc1)N1CCN(c2ccccc2F)CC1	none (no result: Hck-Nef inh, RBBP9 inh, Runt-CBFb FRET, Runt-SMMHC FRET)
C=CCn1c(-c2cccs2)nc2nc3ccccc3nc21	Hck-Nef inh 72, Runt-CBFb FRET 55, Runt-SMMHC FRET 126 | RUNX1 CBFb TR inactive | Hck-Nef confirm inactive
Cc1coc(C)c1C(=O)Nc1ccc2ccccc2c1	RanGTP-Impb inh inconclusive (no result: Hck-Nef inh, RBBP9 inh, Runt-CBFb FRET, Runt-SMMHC FRET)
Clc1cccc2sc(-c3nnc(-c4ccccc4)o3)c(Cl)c12	RBBP9 inh 20 (no result: Runt-CBFb FRET, Runt-SMMHC FRET) | RBBP9 inh conf inactive
O=C(O)CCCN1C(=O)C2C3CC(C2C1=O)C1C(c2ccccc2)c2sc(=O)[nH]c2SC31 (stereo unspecified)	none
CCc1ccc(-n2c(SCC(=O)c3ccc4c(c3)NC(=O)CO4)nc3ccccc3c2=O)cc1	none
COC(=O)c1ccc(C(=O)OC)c(N)c1	Hck-Nef inh 86, Runt-CBFb FRET 68, Runt-SMMHC FRET 110 (not shown: RanGTP-Impb inh) | RUNX1 CBFb TR 43
CN(C(=O)c1cc([N+](=O)[O-])ccc1NCc1cccnc1)c1ccccc1	none (no result: Hck-Nef inh, RBBP9 inh, Runt-CBFb FRET, Runt-SMMHC FRET)
